Data reported in ChEMBL document CHEMBL3621152, “Highly Efficient Synthesis of 1,3-Dihydroxy-2-carboxycarbazole and Its Neuroprotective Effects” (ACS Med Chem Lett, 2015).
Calls of active or inactive are those of the source. The rule behind the calls is not given here.

How the values were obtained:
MC65 [1] = assay: Neuroprotective activity in human MC65 cells assessed as protection against tetracycline removal-induced toxicity UP TO 10 uM incubated for 72 hrs by MTT method; type: functional, cell-based; settings: in the assay text read “UP TO 100 uM” for “UP TO 10 uM”
Outline: (§1)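 Aβ toxicity in MC65 cells (C99 expression induced by tetracycline removal) with compound present at the indicated concentrations under -TC conditions for 72 h; viability read by MTT assay.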

MC65 [2] = assay: Neuroprotective activity in human MC65 cells assessed as protection against tetracycline removal-induced toxicity at 0.3 uM incubated for 72 hrs by MTT method; type: functional, cell-based; outline: as §1
MC65 [3] = assay: Neuroprotective activity in human MC65 cells assessed as protection against tetracycline removal-induced toxicity at 10 uM incubated for 72 hrs by MTT method; type: functional, cell-based; outline: as §1
MC65 [4] = assay: Effect on Abeta40 production in human MC65 cells at 0.1 to 1 uM incubated for 48 hrs under tetracycline removal condition by ELISA method; type: functional, cell-based
Outline: (§2)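 MC65 human neuroblastoma cells, which conditionally express APP C-terminal fragment C99 under tetracycline suppression, treated under -TC conditions for 48 h; Aβ40 and Aβ42 measured in the collected medium by ELISA.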

MC65 [5] = assay: Effect on Abeta42 production in human MC65 cells at 0.1 to 1 uM incubated for 48 hrs under tetracycline removal condition by ELISA method; type: functional, cell-based; outline: as §2
[6] = biological target: T1, Amyloid-beta precursor protein (Homo sapiens, UniProt P05067); assay: Inhibition of amyloid beta oligomerization in human MC65 cells assessed as small AbetaOs formation at 0.3 uM incubated for 48 hrs under tetracycline removal condition by Western blot method; type: cell-based
Outline: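 MC65 cells incubated with compound under -TC conditions for 48 h; culture lysates analyzed by Western blot with 6E10 antibody for Aβ oligomers.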

[7] = biological target: T1, Amyloid-beta precursor protein; assay: Inhibition of amyloid beta (1 to 42) (unknown origin) aggregation incubated for 48 hrs by Thioflavin-T Abeta aggregation assay
Outline: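 Aβ42 (10 µM) incubated with compound at the indicated concentrations for 48 h; aggregation measured by thioflavin T assay; curcumin (10 µM) used as positive control.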

[8] = Antioxidant activity assessed as DPPH radical scavenging activity at 0.3 to 100 uM incubated for 30 mins at 37 degC; type: physicochemical; settings: 0.5 h
Outline: (§3)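 Test compound or trolox incubated with DPPH (50 µM) in MeOH at 37 °C for 30 min at the indicated concentrations; radical scavenging read as absorbance at 517 nm.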

[9] = Antioxidant activity assessed as DPPH radical scavenging activity at 0.3 to 10 uM incubated for 30 mins at 37 degC; type: physicochemical; settings: 0.5 h; outline: as §3

T1 sequence (P05067 whole entry): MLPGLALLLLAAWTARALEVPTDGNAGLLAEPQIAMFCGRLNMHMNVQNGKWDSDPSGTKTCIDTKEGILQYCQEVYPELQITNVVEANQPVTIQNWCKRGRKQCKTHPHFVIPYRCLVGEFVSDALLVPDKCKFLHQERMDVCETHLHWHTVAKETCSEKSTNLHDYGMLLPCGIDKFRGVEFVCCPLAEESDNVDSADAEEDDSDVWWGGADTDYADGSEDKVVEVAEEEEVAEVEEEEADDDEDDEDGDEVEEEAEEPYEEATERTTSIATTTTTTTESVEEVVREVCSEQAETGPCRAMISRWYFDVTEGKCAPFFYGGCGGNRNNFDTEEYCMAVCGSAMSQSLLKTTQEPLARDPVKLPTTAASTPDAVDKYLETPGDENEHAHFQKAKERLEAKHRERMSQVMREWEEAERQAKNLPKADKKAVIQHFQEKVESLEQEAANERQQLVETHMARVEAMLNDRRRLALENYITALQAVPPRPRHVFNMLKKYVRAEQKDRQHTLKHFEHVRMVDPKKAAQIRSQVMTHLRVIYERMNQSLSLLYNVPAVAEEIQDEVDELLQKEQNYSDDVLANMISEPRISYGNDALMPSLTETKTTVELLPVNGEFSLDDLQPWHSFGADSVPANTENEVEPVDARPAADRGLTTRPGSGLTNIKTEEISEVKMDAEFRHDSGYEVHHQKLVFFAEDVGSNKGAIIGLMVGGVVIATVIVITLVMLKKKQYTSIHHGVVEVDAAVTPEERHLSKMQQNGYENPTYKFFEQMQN

O=C(O)c1c(O)cccc1O
Activity (MC65 [1]): inactive

O=C(O)c1c(O)cc2c([nH]c3ccccc32)c1O
Activity (MC65 [2]): Active
Activity (MC65 [3]): Active
Activity (MC65 [4]): inactive
Activity (MC65 [5]): inactive
inhibition [6]: Active
IC50 [7]: 15 µM
inhibition [7]: Dose-dependent effect
Activity [8]: Active

Cc1c(C)c2c(c(C)c1O)CCC(C)(C(=O)O)O2 (stereo not given) [TROLOX]
Activity [9]: Active
